Key:
Bifidobacterium breve [1] = experiment: Antimicrobial activity against 90 mins oxgall-stressed Bifidobacterium breve R0070 after 18 hrs; type: functional
Procedure, shortened: (§1)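 Cells pelleted from mid-log MRS culture and resuspended in MRS (initial pH 6.5) with 0.3% (wt/vol) oxgall for 90 min anaerobically at 37°C. They were then regrown in MRS pH 6.5 for 24 h (footnote: 18 h) anaerobically and tested for MIC by the same broth microdilution assay. Median of four repetitions.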

Bifidobacterium breve [2] = experiment: Antimicrobial activity against 90 mins hydrogen peroxide-stressed Bifidobacterium breve R0070 after 18 hrs; type: functional
Procedure, shortened: (§2)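 Stress applied for 90 min at 37°C under anaerobic conditions, using MRS (initial pH 6.5) containing H2O2 at each strain's own inhibitory concentration. The H2O2 level was set beforehand by microplate tolerance testing. Challenged cells were regrown in MRS for 24 h (footnote: 18 h) before MIC testing by broth microdilution. Median of four repetitions.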

[3] = test system: Bifidobacterium pseudolongum; experiment: Antimicrobial activity against 60 min 1 M HCl-stressed Bifidobacterium pseudolongum ATCC 25562 after 18 hrs; type: functional
Procedure, shortened: (§3)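 Mid-log MRS culture pelleted and resuspended in MRS broth brought to pH 2.0 with 1 M HCl, held anaerobically at 37°C for 60 min, then subcultured in MRS (pH 6.5) for 24 h anaerobically before MIC testing by broth microdilution (as for unstressed cells). Table footnote gives 18 h anaerobic regrowth after the stress. MIC is the median of four repetitions.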

Bifidobacterium longum [4] = experiment: Antimicrobial activity against 90 mins hydrogen peroxide-stressed Bifidobacterium longum R0175 after 18 hrs; type: functional; procedure, shortened: as §2
Bifidobacterium breve [5] = experiment: Antimicrobial activity against 60 min 1 M HCl-stressed Bifidobacterium breve ATCC 15700 after 18 hrs; type: functional; procedure, shortened: as §3
Bifidobacterium longum [6] = experiment: Antimicrobial activity against 90 mins hydrogen peroxide-stressed Bifidobacterium longum ATCC 15708 after 18 hrs; type: functional; procedure, shortened: as §2
[7] = Antimicrobial activity against 60 min 1 M HCl-stressed Bifidobacterium infantis ATCC 15697 after 18 hrs; type: functional, Bifidobacterium longum subsp. infantis; details: Bifidobacterium longum; procedure, shortened: as §3
Bifidobacterium longum [8] = experiment: Antimicrobial activity against 60 min 1 M HCl-stressed Bifidobacterium longum P/N 601377 after 18 hrs; type: functional; procedure, shortened: as §3
[9] = Antimicrobial activity against 90 mins oxgall-stressed Bifidobacterium infantis ATCC 15697 after 18 hrs; type: functional, Bifidobacterium longum subsp. infantis; details: Bifidobacterium longum; procedure, shortened: as §1
Bifidobacterium animalis [10] = experiment: Antimicrobial activity against Bifidobacterium animalis ATCC 27536; type: functional
Procedure, shortened: (§4)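 Broth microdilution in MRS plus 0.05% L-cysteine-HCl. Mid-log culture adjusted to OD650 0.1, giving about 2.5 × 10^4 to 5.0 × 10^4 CFU/well, then added to twofold serial dilutions of agent. Plates incubated anaerobically at 37°C for 18 h and read at OD650. MIC is the lowest concentration matching the uninoculated blank OD, taken as the median of four repeats.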

Bifidobacterium longum [11] = experiment: Antimicrobial activity against 60 min 1 M HCl-stressed Bifidobacterium longum R0175 after 18 hrs; type: functional; procedure, shortened: as §3
Bifidobacterium animalis [12] = experiment: Antimicrobial activity against 60 min 1 M HCl-stressed Bifidobacterium animalis ATCC 27536 after 18 hrs; type: functional; procedure, shortened: as §3
Bifidobacterium bifidum [13] = experiment: Antimicrobial activity against 90 mins oxgall-stressed Bifidobacterium bifidum BB12 after 18 hrs; type: functional; procedure, shortened: as §1
Bifidobacterium bifidum [14] = experiment: Antimicrobial activity against 60 min 1 M HCl-stressed Bifidobacterium bifidum R0071 after 18 hrs; type: functional; procedure, shortened: as §3
Bifidobacterium longum [15] = experiment: Antimicrobial activity against 90 mins oxgall-stressed Bifidobacterium longum ATCC 15707 after 18 hrs; type: functional; procedure, shortened: as §1
Bifidobacterium longum [16] = experiment: Antimicrobial activity against Bifidobacterium longum R0175; type: functional; procedure, shortened: as §4
[17] = test system: Bifidobacterium thermophilum; experiment: Antimicrobial activity against 90 mins hydrogen peroxide-stressed Bifidobacterium thermophilum ATCC 25866 after 18 hrs; type: functional; procedure, shortened: as §2
Bifidobacterium bifidum [18] = experiment: Antimicrobial activity against 60 min 1 M HCl-stressed Bifidobacterium bifidum BB12 after 18 hrs; type: functional; procedure, shortened: as §3
[19] = test system: Bifidobacterium thermophilum; experiment: Antimicrobial activity against 90 mins oxgall-stressed Bifidobacterium thermophilum ATCC 25866 after 18 hrs; type: functional; procedure, shortened: as §1
Bifidobacterium breve [20] = experiment: Antimicrobial activity against 90 mins hydrogen peroxide-stressed Bifidobacterium breve ATCC 15700 after 18 hrs; type: functional; procedure, shortened: as §2
[21] = test system: Bifidobacterium thermophilum; experiment: Antimicrobial activity against Bifidobacterium thermophilum ATCC 25866; type: functional; procedure, shortened: as §4
Bifidobacterium longum [22] = experiment: Antimicrobial activity against 90 mins hydrogen peroxide-stressed Bifidobacterium longum P/N 601377 after 18 hrs; type: functional; procedure, shortened: as §2
Bifidobacterium breve [23] = experiment: Antimicrobial activity against 90 mins oxgall-stressed Bifidobacterium breve ATCC 15700 after 18 hrs; type: functional; procedure, shortened: as §1
Bifidobacterium animalis [24] = experiment: Antimicrobial activity against 90 mins oxgall-stressed Bifidobacterium animalis ATCC 27536 after 18 hrs; type: functional; procedure, shortened: as §1
Bifidobacterium longum [25] = experiment: Antimicrobial activity against 90 mins hydrogen peroxide-stressed Bifidobacterium longum ATCC 15707 after 18 hrs; type: functional; procedure, shortened: as §2
Bifidobacterium breve [26] = experiment: Antimicrobial activity against Bifidobacterium breve R0070; type: functional; procedure, shortened: as §4
Bifidobacterium breve [27] = experiment: Antimicrobial activity against Bifidobacterium breve ATCC 15700; type: functional; procedure, shortened: as §4
Bifidobacterium bifidum [28] = experiment: Antimicrobial activity against 90 mins hydrogen peroxide-stressed Bifidobacterium bifidum BB12 after 18 hrs; type: functional; procedure, shortened: as §2
Bifidobacterium longum [29] = experiment: Antimicrobial activity against 60 min 1 M HCl-stressed Bifidobacterium longum ATCC 15707 after 18 hrs; type: functional; procedure, shortened: as §3
Bifidobacterium bifidum [30] = experiment: Antimicrobial activity against 90 mins oxgall-stressed Bifidobacterium bifidum ATCC 15696 after 18 hrs; type: functional; procedure, shortened: as §1
[31] = Antimicrobial activity against Bifidobacterium infantis ATCC 15697; type: functional, Bifidobacterium longum subsp. infantis; details: Bifidobacterium longum; procedure, shortened: as §4
Bifidobacterium longum [32] = experiment: Antimicrobial activity against Bifidobacterium longum ATCC 15707; type: functional; procedure, shortened: as §4
Bifidobacterium bifidum [33] = experiment: Antimicrobial activity against Bifidobacterium bifidum R0071; type: functional; procedure, shortened: as §4
Bifidobacterium animalis [34] = experiment: Antimicrobial activity against 90 mins hydrogen peroxide-stressed Bifidobacterium animalis ATCC 27536 after 18 hrs; type: functional; procedure, shortened: as §2
Bifidobacterium longum [35] = experiment: Antimicrobial activity against Bifidobacterium longum P/N 601377; type: functional; procedure, shortened: as §4
Bifidobacterium breve [36] = experiment: Antimicrobial activity against 60 min 1 M HCl-stressed Bifidobacterium breve R0070 after 18 hrs; type: functional; procedure, shortened: as §3
Bifidobacterium bifidum [37] = experiment: Antimicrobial activity against 90 mins hydrogen peroxide-stressed Bifidobacterium bifidum R0071 after 18 hrs; type: functional; procedure, shortened: as §2
Bifidobacterium bifidum [38] = experiment: Antimicrobial activity against Bifidobacterium bifidum ATCC 15696; type: functional; procedure, shortened: as §4
[39] = test system: Bifidobacterium pseudolongum; experiment: Antimicrobial activity against Bifidobacterium pseudolongum ATCC 25562; type: functional; procedure, shortened: as §4
Bifidobacterium longum [40] = experiment: Antimicrobial activity against Bifidobacterium longum ATCC 15708; type: functional; procedure, shortened: as §4
Bifidobacterium bifidum [41] = experiment: Antimicrobial activity against 90 mins oxgall-stressed Bifidobacterium bifidum R0071 after 18 hrs; type: functional; procedure, shortened: as §1
[42] = test system: Bifidobacterium pseudolongum; experiment: Antimicrobial activity against 90 mins oxgall-stressed Bifidobacterium pseudolongum ATCC 25562 after 18 hrs; type: functional; procedure, shortened: as §1
Bifidobacterium longum [43] = experiment: Antimicrobial activity against 90 mins oxgall-stressed Bifidobacterium longum ATCC 15708 after 18 hrs; type: functional; procedure, shortened: as §1
Bifidobacterium bifidum [44] = experiment: Antimicrobial activity against Bifidobacterium bifidum BB12; type: functional; procedure, shortened: as §4
Bifidobacterium longum [45] = experiment: Antimicrobial activity against 90 mins oxgall-stressed Bifidobacterium longum P/N 601377 after 18 hrs; type: functional; procedure, shortened: as §1
Bifidobacterium longum [46] = experiment: Antimicrobial activity against 90 mins oxgall-stressed Bifidobacterium longum R0175 after 18 hrs; type: functional; procedure, shortened: as §1
[47] = test system: Bifidobacterium thermophilum; experiment: Antimicrobial activity against 60 min 1 M HCl-stressed Bifidobacterium thermophilum ATCC 25866 after 18 hrs; type: functional; procedure, shortened: as §3

Measured: MIC

CC1(C)S[C@@H]2[C@H](NC(=O)Cc3ccccc3)C(=O)N2[C@H]1C(=O)O [PENICILLIN G]
3.9 µg/mL: Bifidobacterium longum [16] | Bifidobacterium bifidum [33]
0.98 µg/mL: Bifidobacterium breve [1] | Bifidobacterium breve [2] | [3] | Bifidobacterium longum [4] | Bifidobacterium breve [5] | Bifidobacterium longum [6] | [7] | Bifidobacterium longum [8] | [9] | Bifidobacterium animalis [10] | Bifidobacterium longum [11] | Bifidobacterium animalis [12] | Bifidobacterium bifidum [13] | Bifidobacterium longum [15] | [17] | Bifidobacterium bifidum [18] | [19] | Bifidobacterium breve [20] | [21] | Bifidobacterium longum [22] | Bifidobacterium breve [23] | Bifidobacterium animalis [24] | Bifidobacterium longum [25] | Bifidobacterium breve [27] | Bifidobacterium bifidum [28] | Bifidobacterium longum [29] | Bifidobacterium bifidum [30] | [31] | Bifidobacterium longum [32] | Bifidobacterium animalis [34] | Bifidobacterium longum [35] | Bifidobacterium bifidum [37] | Bifidobacterium bifidum [38] | [39] | Bifidobacterium longum [40] | Bifidobacterium bifidum [41] | [42] | Bifidobacterium longum [43] | Bifidobacterium bifidum [44] | Bifidobacterium longum [45] | Bifidobacterium longum [46] | [47]
1.9 µg/mL: Bifidobacterium bifidum [14] | Bifidobacterium breve [26] | Bifidobacterium breve [36]

— ChEMBL document CHEMBL1142148, “Antibiotic susceptibility profile of bifidobacteria as affected by oxgall, acid, and hydrogen peroxide stress” (2007)
